This is an account of results in paper PMC11445516 (Nature Communications, 2024).

The conditions of data set [1]: through a range of pH's; cited from earlier work.
Data set [2] concerns BxPC-3 xenograft. The data set can be described thus: Efficacy study in BxPC-3 pancreatic cancer xenograft mouse model. It is filed as in vivo. The essentials: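 Female Foxn nu/nu mice (4 weeks old on arrival) received 3.5 × 10^6 BxPC-3 cells in 50:50 Cultrex BME:DMEM, injected subcutaneously into the right hind flank. At ~95 mm3 they were stratified into four groups of eight. […] Dosing ran 21 days, then 25 days of follow-up. Caliper volume, (W² × L)/2, and body weight were recorded biweekly. Analysis used a mixed model with Dunnett post hoc.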

For data set [3] the following is noted: previously measured; cited from earlier work.
In data set [4] the target is human placental alkaline phosphatase (Homo sapiens, UniProt P05187). As to the kind of experiment: Hydrolysis in human placental alkaline phosphatase solution. As to conditions: human placental ALP 0.5 unit/mL, prodrug 100 μM, Tris pH 7.6, 37 °C. The format is in vitro ADME.
human placental alkaline phosphatase, sequence (P05187 23-535): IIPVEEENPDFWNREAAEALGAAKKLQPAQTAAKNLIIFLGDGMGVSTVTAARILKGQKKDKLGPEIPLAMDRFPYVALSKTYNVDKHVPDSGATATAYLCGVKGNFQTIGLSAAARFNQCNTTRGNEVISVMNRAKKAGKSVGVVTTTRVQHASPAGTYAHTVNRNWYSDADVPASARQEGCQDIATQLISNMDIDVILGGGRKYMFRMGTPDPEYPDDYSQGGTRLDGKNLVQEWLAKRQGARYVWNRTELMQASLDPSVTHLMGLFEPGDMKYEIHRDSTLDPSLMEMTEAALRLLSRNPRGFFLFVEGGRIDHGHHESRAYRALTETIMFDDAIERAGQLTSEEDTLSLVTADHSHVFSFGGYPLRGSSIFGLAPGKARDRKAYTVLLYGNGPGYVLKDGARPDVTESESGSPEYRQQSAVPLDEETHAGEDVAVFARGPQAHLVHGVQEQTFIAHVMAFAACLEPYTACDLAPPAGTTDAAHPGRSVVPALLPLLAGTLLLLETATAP

With `CNC(=O)c1ccc(N2C(=S)N(c3ccc(C#N)c(C(F)(F)F)c3)C(=O)C2(C)C)cc1F` [Enzalutamide, enzalutamide], the Solubility in water in data set [1] was less than 0.1 µg/mL.

On to `CC(=O)O[C@H]1C(=O)[C@@]2(C)[C@H]([C@H](OC(=O)c3ccccc3)[C@]3(O)C[C@H](OC(=O)[C@H](O)[C@@H](NC(=O)c4ccccc4)c4ccccc4)C(C)=C1C3(C)C)[C@]1(OC(C)=O)CO[C@@H]1C[C@@H]2O` [Paclitaxel, paclitaxel, reference compound], for which the “Tumor growth inhibition (TGI)” value was determined as 78% in data set [2] (12.5 mg/kg IV QWK in Cremophor EL, following the 21-day dosing period) and 51% in data set [2] (12.5 mg/kg IV QWK in Cremophor EL, following the 25-day observation period). Moreover, the Oral bioavailability in data set [3] was less than 6%.

For the molecule `CC(=O)O[C@H]1C(=O)[C@@]2(C)[C@H]([C@H](OC(=O)c3ccccc3)[C@]3(O)C[C@H](OC(=O)[C@H](OC(=O)OCc4cc(P(=O)(O)O)ccc4OP(=O)(O)O)[C@@H](NC(=O)c4ccccc4)c4ccccc4)C(C)=C1C3(C)C)[C@]1(OC(C)=O)CO[C@@H]1C[C@@H]2O` [Compound 8vi, (3-((((((1S,2 R)-1-benzamido-3-(((2aR,4S,4aS,6 R,9S,11S,12S,12aR,12bS)-6,12b-diacetoxy-12-(benzoyloxy)-4,11-dihydroxy-4ª,8,13,13-tetramethyl−5-oxo-2ª,3,4,4ª,5,6,9,10,11,12,12ª,12b-dodecahydro-1H-7,11-methanocyclodeca[3,4]benzo[1,2-b]oxet-9-yl)oxy)-3-oxo-1-phenylpropan-2-yl)oxy)carbonyl)oxy)methyl)-4-(phosphonooxy)phenyl)phosphonic acid], the “Tumor growth inhibition (TGI)” value in data set [2] (25 mg/kg PO QOD in saline, following the 21-day dosing period) is “–15%”; in data set [2] (75 mg/kg PO QOD in saline, following the 25-day observation period) it was 84%. Besides, the Toxicity during dosing result in data set [2] (25 and 75 mg/kg PO QOD, 21 days) is recorded as “no appreciable toxicity”. Besides, the “Hydrolysis rate in ALP (drug formation rate)” value in data set [4] was 1.44 pmol/min.

In the case of `CC(=O)O[C@H]1C(=O)[C@@]2(C)[C@H]([C@H](OC(=O)c3ccccc3)[C@]3(O)C[C@H](OC(=O)[C@H](OC(=O)OCc4cc(C(=O)O)ccc4OP(=O)(O)O)[C@@H](NC(=O)c4ccccc4)c4ccccc4)C(C)=C1C3(C)C)[C@]1(OC(C)=O)CO[C@@H]1C[C@@H]2O` [Compound 8i, 3-((((((1S,2 R)-1-benzamido-3-(((2aR,4S,4aS,6 R,9S,11S,12S,12aR,12bS)-6,12b-diacetoxy-12-(benzoyloxy)-4,11-dihydroxy-4a,8,13,13-tetramethyl-5-oxo-2a,3,4,4a,5,6,9,10,11,12,12a,12b-dodecahydro-1H-7,11-methanocyclodeca[3,4]benzo[1,2-b]oxet-9-yl)oxy)-3-oxo-1-phenylpropan−2-yl)oxy)carbonyl)oxy)methyl)-4-(phosphonooxy)benzoic acid], in data set [4], the “Hydrolysis rate in ALP (drug formation rate)” value turned out to be 2.13 pmol/min.
